From PubChem BioAssay
In the library only some 2.7% were active in any assay of this set; here they are far more common.
pPAFAH inh = pPAFAH enzyme inhibitors, primary screen, biochemical, fluorescence polarization, human | inhibition, % at 3.39 µM | hit rate 1.5% among 330,000 | Platelet-activating factor acetylhydrolase (Homo sapiens), Q13093 | recombinant pPAFAH, FP-rhodamine probe fluorescence polarization;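 active means inhibition above the mean inhibition across the screen plus 3 SD, cut at about 25% in these data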;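 further: inhibitors block binding of the rhodamine activity-based probe so polarization drops; 0% = enzyme with DMSO and 100% = wells lacking pPAFAH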
ARFGAP1 inh = inhibitors of rat ARFGAP1 GAP activity, primary screen, biochemical, fluorescence polarization, GDP tracer. ADP-ribosylation factor GTPase-activating protein 1 (Rattus norvegicus), Q62848. Arfgap1-stimulated ARF1 GTP hydrolysis, GDP FP detection. inhibition, % at 16.5 µM. hit rate 0.26% among 360,000;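 active means inhibition above a per-plate limit, mean inhibition of low control wells plus 3 SD, cut at about 25% in these data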;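 further: 0% = DMSO wells with enzyme and 100% = wells lacking Arfgap1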
Target sequence (Q62848 1-136 limits assumed): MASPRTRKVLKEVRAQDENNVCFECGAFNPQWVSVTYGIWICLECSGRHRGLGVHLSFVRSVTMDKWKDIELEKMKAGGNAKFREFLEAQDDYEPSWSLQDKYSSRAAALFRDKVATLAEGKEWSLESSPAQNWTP
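system = rat Arfgap1 catalytic domain, aa 1-136 | technique = FP, GDP Alexa 633 tracer displaced from anti-GDP antibody, 620/688 nm | compound = one concentration, 16.5 µM, DMSO 1.26% | medium = HEPES-based buffer, pH 7.5 | timing = compound-enzyme preincubation 20 min, reaction 120 min, detection 60 min, 25 °C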
PAFAH2 FP inh = PAFAH2 enzyme inhibitors, primary screen, biochemical, fluorescence polarization, human. inhibition, % at 3.39 µM. hit rate 0.99% among 340,000. recombinant PAFAH2, FP-rhodamine activity probe. AID 492956, 2010. Platelet-activating factor acetylhydrolase 2, cytoplasmic (Homo sapiens), Q99487;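 active means inhibition above the mean over all tested compounds plus 3 SD, cut at about 30% in these data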;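 further: inhibitors block probe labeling of enzyme so polarization drops; 0% = enzyme with DMSO and 100% = wells lacking PAFAH2 protein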
PAFAH1B3 inh = PAFAH1B3 enzyme inhibitors, primary screen, biochemical, fluorescence polarization, human | Platelet-activating factor acetylhydrolase IB subunit alpha1 (Homo sapiens), Q15102 | inhibition, % at 3.39 µM | hit rate 0.28% among 340,000 | recombinant PAFAH1B3, FP-rhodamine probe;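 active means inhibition above the screen-wide average of all tested compounds plus 3 SD, cut at about 25% in these data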;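 further: 0% = enzyme with DMSO only and 100% = wells lacking PAFAH1B3 protein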
Target sequence (Q15102 whole entry, looked up): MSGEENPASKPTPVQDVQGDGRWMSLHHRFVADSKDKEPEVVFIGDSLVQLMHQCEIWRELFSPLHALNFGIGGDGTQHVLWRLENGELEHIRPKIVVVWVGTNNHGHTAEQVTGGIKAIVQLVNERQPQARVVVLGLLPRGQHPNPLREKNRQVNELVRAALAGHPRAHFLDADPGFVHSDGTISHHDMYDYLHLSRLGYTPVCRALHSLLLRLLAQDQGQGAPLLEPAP
ASAP1 GAP inh = inhibitors of human ASAP1 ArfGAP activity, primary screen, biochemical, fluorescence polarization. Arf-GAP with SH3 domain, ANK repeat and PH domain-containing protein 1 (Homo sapiens), …. ASAP1-stimulated ARF1 GTP hydrolysis, GDP FP detection. inhibition, % at 16.5 µM. hit rate 0.19% among 360,000; in the data active means inhibition above about 25%;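 further: 0% = vehicle with enzyme and substrate and 100% = no enzyme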
PAFAH1B2 inh = PAFAH1B2 enzyme inhibitors, primary screen, biochemical, fluorescence polarization, human; hit rate 1.2% among 340,000; AID 492953, 2010; recombinant PAFAH1B2, FP-rhodamine activity probe; inhibition, % at 3.39 µM;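 active means inhibition above the mean of all tested compounds plus 3 SD, cut at about 24% in these data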;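 further: 0% = enzyme with DMSO and 100% = wells lacking PAFAH1B2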
Target sequence (P68402 whole entry, looked up): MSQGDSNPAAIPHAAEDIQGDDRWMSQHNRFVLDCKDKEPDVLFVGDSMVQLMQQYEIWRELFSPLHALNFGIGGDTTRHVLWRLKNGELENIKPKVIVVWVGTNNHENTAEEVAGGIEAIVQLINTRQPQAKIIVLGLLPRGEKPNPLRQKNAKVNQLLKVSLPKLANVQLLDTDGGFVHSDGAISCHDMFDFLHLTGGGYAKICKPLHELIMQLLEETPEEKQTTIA
PAFAH2 confirm = PAFAH2 enzyme inhibitors, confirmation, biochemical, fluorescence polarization, human. inhibition, % at 3.39 µM. recombinant PAFAH2, FP-rhodamine activity probe. hit rate 65% among 2,300. AID 493030, 2011. shares compounds with PAFAH2 FP inh;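 active means mean inhibition over three repeats above a set limit taken from the earlier primary screen, cut at about 30% in these data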;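 further: inhibitor blocks binding of rhodamine activity probe so polarization falls; 0% = enzyme with DMSO and 100% = wells lacking PAFAH2 protein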
The depositor's hits bear a star; . = no result given.

SMILES	pPAFAH inh	ARFGAP1 inh	PAFAH2 FP inh	PAFAH1B3 inh	ASAP1 GAP inh	PAFAH1B2 inh	PAFAH2 confirm
COC(=O)[C@]12C[C@H](CC(=O)N3CCCCC3)C(=O)N(CCC3=CCCCC3)C1=C[C@H](COCc1ccccc1)O[C@@H]2C	.	-1	.	.	-6	.	.
Cc1ccsc1C(=O)OCC(=O)NCCCc1ccccc1	13	22	30*	-1	4	11	13
CCCNC(=O)COC(=O)c1ccc(N2CCCC2)c([N+](=O)[O-])c1	5	-6	65*	17	13	6	51*
COc1cc(NC(=O)COc2ccccc2[N+](=O)[O-])ccc1NC(=O)c1ccco1	13	6	7	7	0	2	.
COC(=O)[C@]12C[C@H](CC(=O)NCCC(C)C)C(=O)N(Cc3ccc4c(c3)OCO4)C1=C[C@H](COCc1ccccc1)O[C@@H]2C	.	-7	.	.	-5	.	.
Cc1ccc(CNC(=O)COC(=O)CN2C(=O)C3CC=CCC3C2=O)cc1 (stereo not drawn)	1	-1	37*	12	-17	5	20
CCN(CC)S(=O)(=O)c1cccc(NC(=O)COC(=O)C2=COCCO2)c1	6	2	30*	15	6	9	11
COc1ccc(CCNC(=O)CNS(=O)(=O)c2ccc(Br)s2)cc1OC	3	-16	8	7	5	4	.
Cc1ccccc1NC(=O)COC(=O)c1ccccc1SCC(=O)N1CCCC1	5	0	44*	-4	4	6	41*
CC(C)c1ccc(O)c(NC(=S)NC(=O)c2ccc3c(c2)OCO3)c1	7	17	30*	0	7	6	21
COCc1cc(N2CCNC[C@@H]2C)ccc1N1CCN(Cc2ccccc2)[C@H](C)C1	.	7	.	.	-9	.	.
COc1ccc(C(=O)OCc2ccc(C)cc2)cc1S(=O)(=O)N1CCOCC1	4	2	12	1	-1	8	.
CC1(NC(=O)NCCCCCCNC(=O)NC2(C)CCS(=O)(=O)C2)CCS(=O)(=O)C1 (stereo not drawn)	2	-2	44*	6	-18	-2	37*
O=[N+]([O-])c1cc2c(cc1C=Nc1ccccc1)OCO2	12	.	6	10	.	3	.
CCN=C1NC(c2ccccc2C(F)(F)F)C(C(=O)OC)=C(C)N1C (stereo not drawn)	.	-10	.	.	-1	.	.
COCCN1Cc2cc(C(=O)OC)c3c(c2C1=O)c1cc(F)ccc1n3S(=O)(=O)c1ccc(C)cc1	.	-4	.	.	7	.	.
CC1CCCCN1S(=O)(=O)c1ccc(C(=O)Nc2ccccc2-c2nc3ccccc3[nH]2)cc1 (stereo not drawn)	-15	1	37*	-36	6	4	4
O=C(COC(=O)/C=C/c1cccc(F)c1)Nc1cccc(S(=O)(=O)NC2=NCCCCC2)c1	2	2	39*	-1	11	4	16
O=C(Nc1ncccn1)c1ccc([N+](=O)[O-])o1	9	8	78*	8	-1	8	67*
O=C(O)c1cccc(S(=O)(=O)Nc2ccc(O)c(Sc3nc4ccccc4s3)c2)c1	11	8	-5	-2	-12	13	.
O=C(OCc1nc2ccccc2s1)c1cccc(S(=O)(=O)N2CCOCC2)c1	12	11	45*	9	0	0	29
Cc1ccc(NC(=O)COC(=O)c2ccc(C)c(S(=O)(=O)N3CCOCC3)c2)cc1	.	1	71*	8	5	5	71*
O=C1OC2(CCCCC2)OC(=O)C1=CNc1nc2ccccc2s1	-2	8	41*	4	1	9	21
N/C(Cc1ccc([N+](=O)[O-])cc1)=N\OC(=O)c1ccccc1F	2	0	38*	15	1	-2	23
CN(C)c1ccc(NC(=O)COC(=O)c2ccc3c(c2)OCO3)cc1	11	1	32*	-1	-6	-2	27
SMILES	pPAFAH inh	ARFGAP1 inh	PAFAH2 FP inh	PAFAH1B3 inh	ASAP1 GAP inh	PAFAH1B2 inh	PAFAH2 confirm
CCC(=O)Nc1ccc(C(=O)n2ccc(C)n2)cc1	-9	-1	59*	9	4	5	61*
O=C(NCc1ccccn1)[C@@H]1CCCN1C(=O)[C@@H]1CCCN1C(=O)c1ccc(Cl)cc1	.	-2	.	.	5	.	.
Cc1cc(C)cc(NS(=O)(=O)c2cccs2)c1	12	-1	0	14	-10	8	.
O=C(OCC(=O)c1ccc(Cl)s1)c1ccc(CO)cc1	-1	19	61*	5	-1	5	51*
COC(=O)c1ccc2nc(-c3cccc(Br)c3)c(Cc3cccc(Cl)c3)n2c1	.	-1	.	.	1	.	.
O=C(O)c1cccc(N/N=C/C2=C(Cl)c3cc(Cl)ccc3SC2)c1	.	-7	36*	17	11	15	15
O=C(NC1CCCCC1)C(c1ccncc1)N(C(=O)Cn1nnc(-c2cccs2)n1)C1CCCC1 (stereo not drawn)	6	5	62*	-4	22	-1	54*
Nc1[nH]c(C(=O)c2ccc(Br)cc2)c(-c2ccccc2Cl)c1C(=O)NCCc1c[nH]c2ccccc12	.	12	.	.	11	.	.
O=C(COC(=O)c1ccc2ccccc2c1O)NCc1ccccc1	2	10	4	7	-18	1	.
O=C(OCC(=O)c1ccc(Br)s1)c1ccc(O)cc1	19	18	66*	4	1	5	61*
O=C(C(=O)N1CCC(CNC(=O)c2cccs2)CC1)c1cc2ccccc2o1	.	2	.	.	-8	.	.
C/C=C/C(=O)OCC(=O)Nc1cccc(S(=O)(=O)NC2=NCCCCC2)c1	3	-7	14	12	4	4	.
COc1ccc(-c2ccccc2C2Cc3nnccc3CN2)cc1 (stereo not drawn)	.	-2	.	.	-4	.	.
O=C(COC(=O)c1ccccc1O)NCCCc1ccccc1	2	-1	-2	12	-12	2	.
COC(=O)C1=C(C)N(C)C(=NCc2ccccc2)NC1c1ccccc1C(F)(F)F (stereo not drawn)	.	2	.	.	8	.	.
CCS(=O)(=O)c1ccc(O)c(NC(=O)Nc2ccccc2)c1	13	12	45*	-5	3	3	29
Cc1cc(C(=O)OCC(=O)Nc2cc(S(=O)(=O)N3CCOCC3)ccc2Cl)c(C)o1	8	2	35*	9	-7	0	31*
O=C(COC(=O)c1cc(S(=O)(=O)N2CCOCC2)ccc1O)Nc1cc(S(=O)(=O)N2CCCC2)ccc1Cl	-2	8	77*	8	-8	8	76*
